From ChEMBL document CHEMBL3612027, “Substrate-guided optimization of the syringolins yields potent proteasome inhibitors with activity against leukemia cell lines” (Bioorg Med Chem, 2015)

Legend:
Type in all cases: functional
HL-60 = assay: Cytotoxicity against human HL60 cells after 48 hrs; conditions: HL-60, 48 h
[1] = Cytotoxicity against human RPMI-8226 cells after 48 hrs; conditions: RPMI-8226, 48 h
CCRF-CEM = assay: Cytotoxicity against human CCRF-CEM cells assessed as cell growth at 10 uM after 48 hrs relative to control; conditions: read-out: Activity
In short: (§1)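 Run at the National Cancer Institute as a single-dose screen across its 60-cell-line cancer panel. Compound was tested at 10 micromolar, and growth was expressed as a percentage of negative-control cultures.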

K562 = assay: Cytotoxicity against human K562 cells assessed as cell growth at 10 uM after 48 hrs relative to control; conditions: K562, 48 h, read-out: Activity; in short: as §1
MOLT-4 = assay: Cytotoxicity against human MOLT4 cells assessed as cell growth at 10 uM after 48 hrs relative to control; conditions: MOLT-4, 48 h, read-out: Activity; in short: as §1
RPMI-8226 = assay: Cytotoxicity against human RPMI8226 cells assessed as cell growth at 10 uM after 48 hrs relative to control; conditions: RPMI-8226, 48 h, read-out: Activity; in short: as §1
SR = assay: Cytotoxicity against human SR cells assessed as cell growth at 10 uM after 48 hrs relative to control; conditions: read-out: Activity
In short: (§2)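 Submitted to the National Cancer Institute for a single-dose screen at 10 micromolar against 60 cancer cell lines. Growth is expressed relative to negative-control cultures.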

HOP-62 = assay: Cytotoxicity against human HOP62 cells assessed as cell growth at 10 uM after 48 hrs relative to control; conditions: HOP-62, 48 h, read-out: Activity; in short: as §1
NCI-H226 = assay: Cytotoxicity against human NCI-H226 cells assessed as cell growth at 10 uM after 48 hrs relative to control; conditions: NCI-H226, 48 h, read-out: Activity; in short: as §1
NCI-H23 = assay: Cytotoxicity against human NCI-H23 cells assessed as cell growth at 10 uM after 48 hrs relative to control; conditions: NCI-H23, 48 h, read-out: Activity; in short: as §1
NCI-H322M = assay: Cytotoxicity against human NCI-H322M cells assessed as cell growth at 10 uM after 48 hrs relative to control; conditions: read-out: Activity; in short: as §1
HCC 2998 = assay: Cytotoxicity against human HCC2998 cells assessed as cell growth at 10 uM after 48 hrs relative to control; conditions: HCC 2998, 48 h, read-out: Activity; in short: as §1
HCT-116 = assay: Cytotoxicity against human HCT116 cells assessed as cell growth at 10 uM after 48 hrs relative to control; conditions: HCT-116, 48 h, read-out: Activity; in short: as §1
SW-620 = assay: Cytotoxicity against human SW620 cells assessed as cell growth at 10 uM after 48 hrs relative to control; conditions: SW-620, 48 h, read-out: Activity; in short: as §2
SF-295 = assay: Cytotoxicity against human SF295 cells assessed as cell growth at 10 uM after 48 hrs relative to control; conditions: SF-295, 48 h, read-out: Activity; in short: as §1
SNB-19 = assay: Cytotoxicity against human SNB19 cells assessed as cell growth at 10 uM after 48 hrs relative to control; conditions: SNB-19, 48 h, read-out: Activity; in short: as §2
U-251 = assay: Cytotoxicity against human U251 cells assessed as cell growth at 10 uM after 48 hrs relative to control; conditions: U-251, 48 h, read-out: Activity; in short: as §2
LOX IMVI = assay: Cytotoxicity against human LOXIMVI cells assessed as cell growth at 10 uM after 48 hrs relative to control; conditions: read-out: Activity; in short: as §1
Malme-3M = assay: Cytotoxicity against human MALME-3M cells assessed as cell growth at 10 uM after 48 hrs relative to control; conditions: read-out: Activity; in short: as §1
M14 = assay: Cytotoxicity against human M14 cells assessed as cell growth at 10 uM after 48 hrs relative to control; conditions: M14, 48 h, read-out: Activity; in short: as §1
SK-MEL-2 = assay: Cytotoxicity against human SK-MEL-2 cells assessed as cell growth at 10 uM after 48 hrs relative to control; conditions: SK-MEL-2, 48 h, read-out: Activity; in short: as §1
SK-MEL-28 = assay: Cytotoxicity against human SK-MEL-28 cells assessed as cell growth at 10 uM after 48 hrs relative to control; conditions: SK-MEL-28, 48 h, read-out: Activity; in short: as §1
SK-MEL-5 = assay: Cytotoxicity against human SK-MEL-5 cells assessed as cell growth at 10 uM after 48 hrs relative to control; conditions: SK-MEL-5, 48 h, read-out: Activity; in short: as §1
UACC-257 = assay: Cytotoxicity against human UACC257 cells assessed as cell growth at 10 uM after 48 hrs relative to control; conditions: UACC-257, 48 h, read-out: Activity; in short: as §2
UACC-62 = assay: Cytotoxicity against human UACC62 cells assessed as cell growth at 10 uM after 48 hrs relative to control; conditions: UACC-62, 48 h, read-out: Activity; in short: as §2
IGROV-1 = assay: Cytotoxicity against human IGROV1 cells assessed as cell growth at 10 uM after 48 hrs relative to control; conditions: IGROV-1, 48 h, read-out: Activity; in short: as §1
OVCAR-3 = assay: Cytotoxicity against human OVCAR3 cells assessed as cell growth at 10 uM after 48 hrs relative to control; conditions: OVCAR-3, 48 h, read-out: Activity; in short: as §1
OVCAR-4 = assay: Cytotoxicity against human OVCAR4 cells assessed as cell growth at 10 uM after 48 hrs relative to control; conditions: OVCAR-4, 48 h, read-out: Activity; in short: as §1
OVCAR-5 = assay: Cytotoxicity against human OVCAR5 cells assessed as cell growth at 10 uM after 48 hrs relative to control; conditions: OVCAR-5, 48 h, read-out: Activity; in short: as §1
SK-OV-3 = assay: Cytotoxicity against human SKOV3 cells assessed as cell growth at 10 uM after 48 hrs relative to control; conditions: SK-OV-3, 48 h, read-out: Activity; in short: as §1
786-0 = assay: Cytotoxicity against human 786-0 cells assessed as cell growth at 10 uM after 48 hrs relative to control; conditions: 786-0, 48 h, read-out: Activity; in short: as §1
ACHN = assay: Cytotoxicity against human ACHN cells assessed as cell growth at 10 uM after 48 hrs relative to control; conditions: read-out: Activity; in short: as §1
CAKI-1 = assay: Cytotoxicity against human Caki1 cells assessed as cell growth at 10 uM after 48 hrs relative to control; conditions: CAKI-1, 48 h, read-out: Activity; in short: as §1
[2] = Cytotoxicity against human Hs578T cells assessed as cell growth at 10 uM after 48 hrs relative to control; conditions: Hs-578T, read-out: Activity; in short: as §1
BT-549 = assay: Cytotoxicity against human BT549 cells assessed as cell growth at 10 uM after 48 hrs relative to control; conditions: BT-549, 48 h, read-out: Activity; in short: as §1
MDA-MB-468 = assay: Cytotoxicity against human MDA-MB-468 cells assessed as cell growth at 10 uM after 48 hrs relative to control; conditions: MDA-MB-468, 48 h, read-out: Activity; in short: as §1
NCI-H522 = assay: Cytotoxicity against human NCI-H522 cells assessed as cell growth at 10 uM after 48 hrs relative to control; conditions: NCI-H522, 48 h, read-out: Activity; in short: as §1

With `COC(=O)[C@@H](NC(=O)N[C@@H](Cc1ccccc1)C(=O)N[C@H]1CCCCNC(=O)/C=C/[C@H](Cc2ccccc2)NC1=O)C(C)C` the GI50 (HL-60) was 4.34 µM, the GI50 [1] was 2.72 µM and the growth at 10 µM (CCRF-CEM) was 9.59%. For the same compound, the growth at 10 µM (K562) was 34.7%, the growth at 10 µM (MOLT-4) was -0.13% and the growth at 10 µM (RPMI-8226) was 7.17%. For the same compound, the growth at 10 µM (SR) was 1.45%, the growth at 10 µM (HOP-62) was 51.6% and the growth at 10 µM (NCI-H226) was -44.2%. It also gave a growth at 10 µM (NCI-H23) of 44.8%, a growth at 10 µM (NCI-H322M) of 98.1% and a growth at 10 µM (HCC 2998) of 5.56%. The growth at 10 µM (HCT-116) was 11.6%, the growth at 10 µM (SW-620) was 23.1% and the growth at 10 µM (SF-295) was 51.3%. The growth at 10 µM (SNB-19) was 39.8%, the growth at 10 µM (U-251) was 17.8% and the growth at 10 µM (LOX IMVI) was -4.92%. The growth at 10 µM (Malme-3M) was -0.39%, the growth at 10 µM (M14) was 53.9% and the growth at 10 µM (SK-MEL-2) was 0.98%. It also gave a growth at 10 µM (SK-MEL-28) of 33.3%, a growth at 10 µM (SK-MEL-5) of 18.6% and a growth at 10 µM (UACC-257) of 16.4%. It also gave a growth at 10 µM (UACC-62) of 9.78%, a growth at 10 µM (IGROV-1) of 30.6% and a growth at 10 µM (OVCAR-3) of -36.7%. For the same compound, the growth at 10 µM (OVCAR-4) was 53.3%, the growth at 10 µM (OVCAR-5) was 87% and the growth at 10 µM (SK-OV-3) was 61.1%. The growth at 10 µM (786-0) was 71.8%, the growth at 10 µM (ACHN) was 91.4% and the growth at 10 µM (CAKI-1) was 106%. The growth at 10 µM [2] was 24.9%, the growth at 10 µM (BT-549) was 3.25% and the growth at 10 µM (MDA-MB-468) was 0.26%. For the same compound, the growth at 10 µM (NCI-H522) was -37%.

Compound `COC(=O)[C@@H](NC(=O)N[C@@H](Cc1ccccc1)C(=O)N[C@H]1CCCCNC(=O)/C=C/[C@H](Cc2c[nH]c3ccccc23)NC1=O)C(C)C` has a GI50 (HL-60) of 1.29 µM, a GI50 [1] of 0.343 µM and a growth at 10 µM (CCRF-CEM) of 58.2%. For the same compound, the growth at 10 µM (K562) was 82.1%, the growth at 10 µM (MOLT-4) was 13.9% and the growth at 10 µM (RPMI-8226) was 21.2%. For the same compound, the growth at 10 µM (SR) was 21.9%, the growth at 10 µM (HOP-62) was 113% and the growth at 10 µM (NCI-H226) was 65.7%. For the same compound, the growth at 10 µM (NCI-H23) was 78.1%, the growth at 10 µM (NCI-H322M) was 99.4% and the growth at 10 µM (HCC 2998) was 91.8%. It also gave a growth at 10 µM (HCT-116) of 76.4%, a growth at 10 µM (SW-620) of 87.7% and a growth at 10 µM (SF-295) of 99.7%. The growth at 10 µM (SNB-19) was 51.2%, the growth at 10 µM (U-251) was 63.9% and the growth at 10 µM (LOX IMVI) was 64.7%. The growth at 10 µM (Malme-3M) was 94%, the growth at 10 µM (M14) was 101% and the growth at 10 µM (SK-MEL-2) was 22.3%. It also gave a growth at 10 µM (SK-MEL-28) of 62.7%, a growth at 10 µM (SK-MEL-5) of 63.9% and a growth at 10 µM (UACC-257) of 87.1%. For the same compound, the growth at 10 µM (UACC-62) was 79.3%, the growth at 10 µM (IGROV-1) was 61.4% and the growth at 10 µM (OVCAR-3) was 15.7%. For the same compound, the growth at 10 µM (OVCAR-4) was 102%, the growth at 10 µM (OVCAR-5) was 113% and the growth at 10 µM (SK-OV-3) was 95.4%. For the same compound, the growth at 10 µM (786-0) was 99.7%, the growth at 10 µM (ACHN) was 101% and the growth at 10 µM (CAKI-1) was 106%. It also gave a growth at 10 µM [2] of 58.2%, a growth at 10 µM (BT-549) of 26.6% and a growth at 10 µM (MDA-MB-468) of 18%. The growth at 10 µM (NCI-H522) was -0.14%.
